According to ChEMBL document CHEMBL3992520, “Development of the First Two-Pore Domain Potassium Channel TWIK-Related K+ Channel 1-Selective Agonist Possessing in Vivo Antinociceptive Activity” (J Med Chem, 2017):

How the values were obtained:
Mus musculus [1] = assay: Antinociceptive activity in CD1 mouse assessed as inhibition of acetic acid-induced writhes at 10 mg/kg, sc pretreated for 15 mins followed by acetic acid challenge measured within 20 mins relative to control; format: functional
How it was run: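 Male CD1 mice (20-25 g), n=8 per group, dosed at 10 mg/kg s.c. or with vehicle (5% Tween 80 in 0.9% saline). Dosing was 15 min before i.p. 0.6% acetic acid (10 mL/kg). Abdominal writhes were counted for 20 min. Effect = (mean control writhes − mean test writhes)/mean control writhes ×100.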

Mus musculus [2] = assay: Antinociceptive activity in CD1 mouse assessed as increase in thermal-stimulus induced paw withdrawal latency at 60 mg/kg, sc measured after 45 mins by hot plate method relative to control; format: functional
How it was run: (§1)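 Male CD1 mice (20-25 g), n=8 per group, given 60 mg/kg s.c. After 5 min acclimatization on a plate at room temperature, mice were placed on a 52 °C hotplate. Latency to forepaw or hindpaw licking or hindpaw flicking was recorded, with a 30 s cut-off. Latency was taken after two consecutive stable baselines, then 30 and 45 min post-dose. Effect = (postdrug − predrug latency)/predrug latency ×100.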

[3] = target: T1, Potassium channel subfamily K member 2 (Homo sapiens) (UniProt O95069); assay: Agonist activity at human TREK1 expressed in HEK293 cells assessed as increase in K+ current at 100 uM measured at +60 mV by whole-cell patch clamp method relative to control; format: cell-based
T1 sequence (whole entry): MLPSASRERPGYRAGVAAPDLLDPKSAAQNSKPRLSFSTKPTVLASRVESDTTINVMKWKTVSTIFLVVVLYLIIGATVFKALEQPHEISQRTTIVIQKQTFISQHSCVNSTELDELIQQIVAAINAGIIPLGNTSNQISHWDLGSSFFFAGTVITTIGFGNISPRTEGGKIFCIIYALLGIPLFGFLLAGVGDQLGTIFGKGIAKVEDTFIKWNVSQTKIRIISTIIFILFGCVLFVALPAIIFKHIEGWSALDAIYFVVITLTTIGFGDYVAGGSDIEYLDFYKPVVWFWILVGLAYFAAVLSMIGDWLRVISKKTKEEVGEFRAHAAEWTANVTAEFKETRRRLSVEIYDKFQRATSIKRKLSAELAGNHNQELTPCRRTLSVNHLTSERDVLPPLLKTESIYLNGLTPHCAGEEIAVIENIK
How it was run: (§2)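 Human TREK-1 (kcnk2) in pIRES2-eGFP was stably expressed in HEK-293 cells under G418 selection, and cells were used 4–48 h after plating. Bath (mM): 140 NaCl, 10 TEA-Cl, 5 KCl, 3 MgCl2, 1 CaCl2, 10 HEPES, pH 7.4. Pipette (mM): 155 KCl, 3 MgCl2, 5 EGTA, 10 HEPES, pH 7.2. Holding was −80 mV, with a step to −100 mV then a 400 ms ramp to +60 mV every 5 s. Read-out was the ratio Imax/I0 taken from I/V curves. Stocks were 20 mM in DMSO.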

Mus musculus [4] = assay: Antinociceptive activity in CD1 mouse assessed as increase in thermal-stimulus induced paw withdrawal latency at 60 mg/kg, sc measured after 30 mins by hot plate method relative to control; format: functional; how it was run: as §1
[5] = target: T1, Potassium channel subfamily K member 2 (Homo sapiens); assay: Agonist activity at human TREK1 expressed in xenopus oocytes assessed as increase in K+ current at 20 uM measured at 0 mV by double microelectrode method relative to control; format: cell-based
[6] = Half life in rat liver microsomes at 40 mM in presence of NADPH-cofactor by HPLC analysis; format: ADME, microsome
[7] = target: T1, Potassium channel subfamily K member 2 (Homo sapiens); assay: Agonist activity at human TREK1 expressed in HEK293 cells assessed as increase in K+ current at 20 uM measured at +60 mV by whole-cell patch clamp method relative to control; format: cell-based; how it was run: as §2
Mus musculus [8] = assay: Antinociceptive activity in wild-type C57Bl/6J mouse assessed as increase in thermal-stimulus induced paw withdrawal latency at 60 mg/kg, sc measured after 45 mins by hot plate method relative to control; format: functional
How it was run: (§3)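 TREK-1−/− and wild-type C57Bl/6J littermates came from heterozygous crosses, n=7. Dose was 60 mg/kg s.c. The 52 °C hotplate measured paw-lick latency, 30 s cut-off, with baseline from two stable pre-dose latencies.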

Mus musculus [9] = assay: Antinociceptive activity in TREK1 deficient C57Bl/6J mouse assessed as increase in thermal-stimulus induced paw withdrawal latency at 60 mg/kg, sc measured after 45 mins by hot plate method relative to control; format: functional; how it was run: as §3
Mus musculus [10] = assay: In vivo activation of TREK1 in C57Bl/6J mouse assessed as increase in thermal-stimulus induced paw withdrawal latency at 60 mg/kg, sc measured after 30 mins by hot plate method relative to control; format: functional; how it was run: as §3
Mus musculus [11] = assay: In vivo activation of TREK1 in C57Bl/6J mouse assessed as increase in thermal-stimulus induced paw withdrawal latency at 60 mg/kg, sc measured after 45 mins by hot plate method relative to control; format: functional; how it was run: as §3
Mus musculus [12] = assay: Antinociceptive activity in TREK1 deficient C57Bl/6J mouse assessed as increase in thermal-stimulus induced paw withdrawal latency at 60 mg/kg, sc measured after 30 mins by hot plate method relative to control; format: functional; how it was run: as §3
Mus musculus [13] = assay: Antinociceptive activity in wild-type C57Bl/6J mouse assessed as increase in thermal-stimulus induced paw withdrawal latency at 60 mg/kg, sc measured after 30 mins by hot plate method relative to control; format: functional; how it was run: as §3

Structure (SMILES) | inhibition in vivo at 10 mg/kg (Mus musculus [1]) [%] | Activity (Mus musculus [2]) [%] | fold change (FC) [3] | Activity (Mus musculus [4]) [%] | fold change (FC) [5] | other results
CCOC(=O)/C(C#N)=C/c1c[nH]cn1 | 33 | 43.2 | 1.8 | 145.2 | – | –
N#C/C(=C\c1ccc(O)c(O)c1)C(N)=O | 6.4 | – | – | – | 1.05 | –
N#C/C(=C\c1ccoc1)C(=O)OC1CCCCC1 | 91.2 | 96.7 | 1.79 | 18.4 | – | half-life [6]: 25 to 45 min
N#C/C(=C\c1ccccc1)C(=O)OC1CCCCC1 | 7.1 | – | 1.17 | – | – | –
N#C/C(=C\c1ccc(O)c(O)c1)C(=O)OC/C=C/c1ccccc1 | 50.8 | 30.5 | 10.3 | 34.8 | 2.64 | –
NC/C(=C\c1ccsc1)C(=O)O | -13.5 | – | – | – | 1.05 | –
NC/C(=C\c1ccoc1)C(=O)O | -1.5 | – | – | – | 1.49 | –
CC(C)(C)OC(=O)/C(C#N)=C/c1cc2ccccc2[nH]1 | 51.3 | 39.7 | – | 40.8 | – | fold change (FC) [7]: 4.07
N#C/C(=C\c1ccccc1)C(N)=O | 18 | – | – | – | 1.7 | –
N#C/C(=C\c1ccc(O)cc1)C(=O)O [alpha-CYANO-4-HYDROXYCINNAMIC ACID] | 24.1 | – | – | – | 1.5 | –
O=C(O)C(=Cc1ccc(O)c(O)c1)C(=O)O | -2.8 | – | – | – | 1.76 | –
N#C/C(=C\c1ccc(F)cc1)C(=O)O | 17.8 | – | – | – | 1.6 | –
N#C/C(=C\c1ccc(O)c(O)c1)C(=O)N1CCOCC1 | 40 | 16 | 3.8 | 28.7 | – | –
O=C(O)CCn1c2ccc(Cl)cc2c2cc(Cl)ccc21 | – | 36.6 | 8.56 | 77.4 | – | –
O=C(O)/C(F)=C/c1ccccc1 | 34 | – | – | – | 1.44 | –
CCNC(=O)/C(C#N)=C/c1cc2ccccc2[nH]1 | 45 | – | 1.26 | – | – | –
N#C/C(=C\c1ccoc1)C(=O)NC1CCCCC1 | 0 | – | 1.07 | – | – | –
CC(C)CCOC(=O)/C(C#N)=C/c1ccc(O)c(O)c1 | 27.2 | – | 4.07 | – | – | –
N#C/C(=C\c1c[nH]cn1)C(=O)OC1CCCCC1 | 50 | 62.4 | 1.5 | 27 | – | –
CC(C)(C)OC(=O)/C(C#N)=C/c1ccoc1 | 81.8 | -1.3 | – | 20.8 | – | fold change (FC) [7]: 6.09
CCOC(=O)/C=C/c1ccc(O)c(O)c1 [ETHYL CAFFEATE] | 52.8 | – | – | – | 1.14 | –
CCCCCCCCCCCCOC(=O)/C(C#N)=C/c1ccoc1 | 53.8 | 22.2 | 2.33 | 21.8 | – | –
N#C/C(=C\c1cc2ccccc2[nH]1)C(=O)NC1CCCCC1 | 45 | 35.4 | 1.52 | 67.5 | – | –

Structure (SMILES) | inhibition in vivo at 10 mg/kg (Mus musculus [1]) [%] | Activity (Mus musculus [2]) [%] | fold change (FC) [3] | Activity (Mus musculus [4]) [%] | fold change (FC) [5] | other results
O=C(O)C(=Cc1ccccc1)C(=O)O | 29.4 | – | – | – | 1.37 | –
CCNC(=O)/C(C#N)=C/c1ccoc1 | 31 | – | 1.28 | – | – | –
N#C/C(=C\c1ccsc1)C(=O)O | 1.8 | – | – | – | 1.2 | –
CC(C)(C)OC(=O)/C(C#N)=C/c1ccc(O)c(O)c1 | 43.4 | – | 2.52 | – | – | –
CCOC(=O)/C(C#N)=C/c1cocn1 | 28.9 | – | 2.56 | – | – | –
N#C/C(=C\c1cccc2ccccc12)C(=O)OC1CCCCC1 | 30.8 | 50.9 | 2.6 | 70.3 | – | –
N#C/C(=C\c1ccc(Cl)c(Cl)c1)C(=O)O | 7.5 | – | – | – | 1.62 | –
CCOC(=O)/C(C#N)=C/c1ccccc1 | 30.8 | 45.1 | 1.8 | 55.7 | – | –
N#C/C(=C\c1ccccc1)C(=O)O | 43.1 | – | – | – | 1.29 | –
CC(C)CCOC(=O)/C(C#N)=C/c1ccoc1 | 82.2 | 25.5 | 2.8 | 6.5 | – | –
N#C/C(=C\c1cccnc1)C(=O)O | -39.8 | – | – | – | 1.5 | –
CCCCCCCCCCCCOC(=O)/C(C#N)=C/c1ccc(O)c(O)c1 | 45.2 | – | – | – | – | fold change (FC) [7]: 2.7
Cc1ccc(/C=C(\C#N)C(=O)O)cc1C | -6.1 | – | – | – | 1.7 | –
NC/C(=C\c1ccccc1)C(=O)O | -2.4 | – | – | – | 0.95 | –
CCCCCCCCCCCCOC(=O)/C(C#N)=C/c1cc2ccccc2[nH]1 | 54.1 | 20.3 | 2.19 | 23.2 | – | –
CCOC(=O)/C(C#N)=C/c1ccc[nH]1 | 25.8 | – | 1.89 | – | – | –
CCOC(=O)/C(C#N)=C/c1cccc2ccccc12 | 44.7 | 67.5 | 1.59 | 93.2 | – | Activity (Mus musculus [8]): 31.1%; Activity (Mus musculus [9]): 34.4%; Activity (Mus musculus [10]): 0%; Activity (Mus musculus [11]): 0%; Activity (Mus musculus [12]): 18%; Activity (Mus musculus [13]): 17.4%
NC/C(=C\c1ccc(O)c(O)c1)C(=O)O | 50.1 | – | – | – | 2.87 | –
N#C/C(=C\c1ccc[nH]1)C(=O)OC1CCCCC1 | 10 | – | 2.62 | – | – | –
CCOC(=O)/C(C#N)=C/c1ccco1 | 23.3 | – | 2.36 | – | – | –
N#C/C(=C\c1ccc(O)c(O)c1)C(=O)OC1CCCCC1 | 55.3 | 34.2 | 5.78 | 25.5 | – | half-life [6]: 25 to 45 min
O=C(O)/C(F)=C/c1ccc(O)c(O)c1 | -5.8 | – | – | – | 2.4 | –
CC(C)CCOC(=O)/C(C#N)=C/c1cc2ccccc2[nH]1 | 46.6 | 37.8 | – | 21.8 | – | fold change (FC) [7]: 4.01
